# Where two headings read alike, the source gives them in different places.
# Columns and labels:
# [1] = format: in vitro ADME, rat; settings: for Concentration founded: n = 3
# Summary of the method: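 QC samples (n = 3) were spiked into THU-pretreated rat plasma at low, mid and high levels: 15, 125, 3200 ng/ml prodrug and 12, 125, 3200 ng/ml parent drug. 50 µl plasma was protein-precipitated with methanol plus didanosine IS and centrifuged. Extracts were held in the autosampler at 10 °C for 8 h before UPLC–MS/MS. Read-outs were found concentration and relative error.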
# [2] = Pharmacokinetic study in rats after oral administration of JDR or gemcitabine; format: in vivo; settings: male, Wistar, rat, plasma, 50 mg/kg
# Summary of the method: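 Twelve male Wistar rats (180–220 g) were fasted 12 h and randomized into two groups (n = 6). Each received one oral dose: prodrug at gemcitabine-equivalent 50 mg/kg or parent drug 50 mg/kg. Blood was drawn at 0.083–48 h (prodrug) or 0.25–24 h (parent) into heparinized THU-treated tubes and spun 3000 × g 15 min; plasma was kept at −80 °C. Analysis was UPLC–MS/MS MRM, with noncompartmental parameters.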
structure (smiles),measurement,setting,value
Nc1ccn([C@@H]2O[C@H](CO)[C@@H](O)C2(F)F)c(=O)n1 [Gemcitabine],RE%,"[1]; autosampler rack at 10 °C for 8 h, High QC",−6.4%
same,RE%,"[1]; autosampler rack at 10 °C for 8 h, Low QC",0.9%
same,RE%,"[1]; autosampler rack at 10 °C for 8 h, Mid QC",9.1%
same,RE%,"[1]; rat plasma, bench-top (20 °C for 1 h), High QC",−8.9%
same,Concentration founded,"[1]; rat plasma, bench-top (20 °C for 1 h), High QC (added 3200.00 ng/ml)",2915.15 ± 95.7 ng/mL
same,RE%,"[1]; rat plasma, bench-top (20 °C for 1 h), Low QC",−4.8%
same,RE%,"[1]; rat plasma, bench-top (20 °C for 1 h), Mid QC",7.8%
same,Concentration founded,"[1]; rat plasma, bench-top (20 °C for 1 h), Mid QC (added 125.00 ng/ml)",134.78 ± 1.6 ng/mL
same,RE%,"[1]; rat plasma, freezing at -80 °C for 2 months, High QC",−0.1%
same,RE%,"[1]; rat plasma, freezing at -80 °C for 2 months, Low QC",−2.1%
same,RE%,"[1]; rat plasma, freezing at -80 °C for 2 months, Mid QC",4.3%
same,Concentration founded,"[1]; rat plasma, freezing at -80 °C for 2 months, Mid QC (added 125.00 ng/ml)",130.38 ± 10.6 ng/mL
same,RE%,"[1]; rat plasma, three freeze/thaw cycles (-80 to 20 °C), High QC",−7.3%
same,RE%,"[1]; rat plasma, three freeze/thaw cycles (-80 to 20 °C), Low QC",−2.0%
same,RE%,"[1]; rat plasma, three freeze/thaw cycles (-80 to 20 °C), Mid QC",7.4%
same,Cmax,[2],1180 ± 47.1 ng/mL
same,Tmax,[2],1.5 ± 0.9 h
same,half-life,[2],157 ± 66 min
